This note sets out measurements from the array DNA melting data of Ke et al. (doi:10.1101/2024.01.08.574731).

The nature of data set [1]: folding enthalpy; higher = less favourable; fluorescence melt of hairpins on a sequencing array, two-state fit. To be noted: sodium 0.088 M. The gist of the method:
(§1)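 Hairpins were imaged by Cy3 fluorescence on a sequenced MiSeq flow cell with annealed Cy3 and quencher oligos, in 50 mM Na-HEPES pH 8.0, 25 mM NaCl, in 2.5 °C steps up to 60 °C. Bootstrapped two-state fits of normalised signals gave melting temperature and folding enthalpy. Four replicates were combined by inverse variance, and fitted temperatures were raised by 9.35 °C to match UV melts.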

Data set [2] can be described thus: melting temperature; fluorescence melt of hairpins on a sequencing array, two-state fit, raised by 9.35 °C to match UV melts. To be noted: sodium 0.088 M. The gist of the method:
as §1

For GCTCCCGAAAGGGTTAGC ((((((....)))..))), in data set [1], the folding enthalpy was -16.2 kcal/mol. In addition, the Tm in data set [2] turned out to be 43.3 °C.

For the sequence GCTCCCGGAAACGGGAAC (.(((((....))))).), the folding enthalpy in data set [1] is -15 kcal/mol. Besides, in data set [2], the Tm is 43 °C.

As to GCTCCGACGAAAGTCAGC (((..(((....)))))), in data set [1], the folding enthalpy is -13.3 kcal/mol. In data set [2], the Tm is 32.2 °C.

Take GCTCCGCGAAAGCATAGC (((..((....))..))): the folding enthalpy in data set [1] is -10.1 kcal/mol. In data set [2], the Tm was 33.1 °C.

As to GCTCCGCGAAAGCCGCGC ((.(.((....)).).)), in data set [1], the folding enthalpy is -11.8 kcal/mol. Also, in data set [2], the Tm came out at 36.2 °C.

For GCTCCGCGAAAGCCGTGC ((.(.((....)).).)), the folding enthalpy in data set [1] was -9.49 kcal/mol. In addition, in data set [2], the Tm worked out at 39.1 °C.

For the sequence GCTCCGCGAAAGCTCAGC (((..((....))..))), in data set [1], the folding enthalpy is -9.77 kcal/mol. For the same sequence, in data set [2], the Tm came out at 27.2 °C.

As for GCTCCGCGAAAGCTGCGC ((.(.((....)).).)), the folding enthalpy in data set [1] was -14.5 kcal/mol. Besides, the Tm in data set [2] was 44.4 °C.

In the case of GCTCCGGCGAAAGCCAGC (((..(((....)))))), the folding enthalpy in data set [1] is -11.2 kcal/mol. For the same sequence, the Tm in data set [2] came to 32.6 °C.

GCTCCGGGAAACCGAAGC (((.(((....))).))): the folding enthalpy in data set [1] is -27.9 kcal/mol. Besides, the Tm in data set [2] is 47.5 °C.

As for GCTCCTCGAAAGAGAAGC (((.(((....))).))), the folding enthalpy in data set [1] is -29.4 kcal/mol. The Tm in data set [2] came out at 46.1 °C.

With GCTCGAACGAAAGTTAGC (((..(((....)))))), the folding enthalpy in data set [1] was -12.1 kcal/mol. In data set [2], the Tm was determined as 31.5 °C.

For the sequence GCTCGACCGAAAGGTAGC (((..(((....)))))), the folding enthalpy in data set [1] was -13.8 kcal/mol. Also, in data set [2], the Tm turned out to be 39 °C.

On to GCTCGACGAAAGTCAGC (((.(((....)))))), for which the folding enthalpy in data set [1] is -19.3 kcal/mol. Further, the Tm in data set [2] is 51.6 °C.

As for GCTCGACGAAAGTCTAGC (((.(((....))).))), in data set [1], the folding enthalpy is -41.8 kcal/mol. Also, in data set [2], the Tm stood at 49.6 °C.

GCTCGAGCGAAAGCTAGC (((..(((....)))))): the folding enthalpy in data set [1] was -13.2 kcal/mol. In addition, in data set [2], the Tm was 39.1 °C.

For GCTCGAGGAAACTCAAGC (((.(((....))).))), the folding enthalpy in data set [1] was -30.7 kcal/mol. Further, the Tm in data set [2] came to 37.7 °C.

GCTCGCCGAAAGGCTAGC (((.(((....))).))): the folding enthalpy in data set [1] was -27.9 kcal/mol. For the same sequence, the Tm in data set [2] turned out to be 54.6 °C.

As to GCTCGCGAAAGCGTAGC ((((((....))).))), the folding enthalpy in data set [1] is -19 kcal/mol. Besides, in data set [2], the Tm was 61.9 °C.

On to GCTCGCGAAAGCGTTAGC ((((((....)))..))), for which the folding enthalpy in data set [1] was -14.1 kcal/mol. The Tm in data set [2] turned out to be 45.9 °C.

As to GCTCGCGGAAACGTGAGC ((((.((....)).)))), in data set [1], the folding enthalpy was -37.6 kcal/mol. Further, the Tm in data set [2] amounted to 64.9 °C.

As for GCTCGCGGAAACGTGGGC ((.(.((....)).).)), the folding enthalpy in data set [1] was -34 kcal/mol. In data set [2], the Tm amounted to 50.2 °C.

On to GCTCGGCGAAAGCTCAGC (((..((....))..))), for which the folding enthalpy in data set [1] was -11.9 kcal/mol. In addition, the Tm in data set [2] was 44.7 °C.

Consider GCTCGTGCGAAAGCAAGC (((..(((....)))))), for which, in data set [1], the folding enthalpy was -7.01 kcal/mol. In addition, in data set [2], the Tm came out at 45.5 °C.

Consider GCTCGTGGAAACATGAGC ((((.((....)).)))), for which the folding enthalpy in data set [1] was -37.1 kcal/mol. Besides, the Tm in data set [2] worked out at 54.5 °C.

For the sequence GCTCGTGGAAACATGGGC ((.(.((....)).).)), the folding enthalpy in data set [1] was -17.1 kcal/mol. In addition, the Tm in data set [2] is 42.9 °C.

On to GCTCGTGGAAACGCGAGC (((((.(....).))))), for which, in data set [1], the folding enthalpy is -47.9 kcal/mol. In data set [2], the Tm stood at 63.2 °C.

As for GCTCTAGCGAAAGCTAGC (((..(((....)))))), the folding enthalpy in data set [1] is -5.88 kcal/mol. For the same sequence, in data set [2], the Tm turned out to be 38.3 °C.

In the case of GCTCTAGGAAACTAGAGC (((((((....))))))), in data set [1], the folding enthalpy is -44.6 kcal/mol. Also, in data set [2], the Tm is 60.1 °C.

On to GCTCTCGAAAGAGTAAGC ((((((....)))..))), for which, in data set [1], the folding enthalpy was -22.6 kcal/mol. Also, in data set [2], the Tm stood at 39.7 °C.

Turning to GCTCTCGGAAACAAGAGC (((((.(....).))))), the folding enthalpy in data set [1] was -33.6 kcal/mol. Moreover, the Tm in data set [2] amounted to 40.2 °C.

Consider GCTCTGCCGAAAGGCAGC (((..(((....)))))), for which the folding enthalpy in data set [1] is -6.01 kcal/mol. Besides, the Tm in data set [2] worked out at 40 °C.

With GCTCTGCGAAAGCACTGC ((..(((....)))..)), in data set [1], the folding enthalpy is -10.7 kcal/mol. For the same sequence, the Tm in data set [2] came out at 31.6 °C.

As for GCTCTGCGAAAGCCGAGC ((((.((....)).)))), the folding enthalpy in data set [1] was -25.2 kcal/mol. Further, the Tm in data set [2] turned out to be 60.1 °C.

Regarding GCTCTGCGAAAGCCGTGC ((.(.((....)).).)), in data set [1], the folding enthalpy is -11.9 kcal/mol. In data set [2], the Tm turned out to be 36.2 °C.

As to GCTCTGCGAAAGCCTAGC (((..((....))..))), the folding enthalpy in data set [1] is -14.7 kcal/mol. In addition, the Tm in data set [2] was determined as 36.6 °C.
